# Assay outcomes as filed in PubChem BioAssay.
# hK5 inh: inhibitors of human kallikrein 5; recombinant hK5, fluorogenic AMC substrate cleavage; 210,000 tested, 0.59% active; Q9Y337; inhibition, % at 5 µM;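 active = inhibition of 40% or more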;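 also: 0% = enzyme controls without compound and 100% = no-enzyme blanks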
# FXIa inh: factor XIa (human) inhibition. AID 798. purified FXIa, Boc-Glu-Ala-Arg-AMC fluorogenic substrate. inhibition, % at 5 µM. P03951. 220,000 tested, 0.14% active;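 active = inhibition of at least 40%; inactive = inhibition below 40%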;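 also: fluorescence of freed AMC excited at 355 nm; 0% = enzyme without compound and 100% = no enzyme blank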
# thrombin 1536: blocks human thrombin protease activity; P00734; alpha-thrombin, Boc-VPR-AMC fluorogenic substrate cleavage; inhibition, % at 5 µM; 220,000 tested, 0.26% active; AID 1046;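 active = inhibition at or above 40%; inactive = inhibition below 40%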;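 also: 0% = enzyme with no compound and 100% = wells without enzyme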
#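 Material: Human alpha-thrombin protein | Buffer or medium: pH 7.5 Tris-saline with Tween 20 | Reagent: Boc-VPR-AMC substrate, 15 µM final | Schedule: Reaction at ambient temperature | Detection: AMC fluorescence at 355 nm excitation and 460 nm emission | Evaluation: Percent inhibition scaled between no-compound controls and no-enzyme blanks | Controls: no-compound enzyme wells and no-enzyme blanks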
# FXIIa inh 1536: factor XIIa (human) inhibition; 220,000 tested, 0.3% active; AID 800; P00748; inhibition, % at 5 µM; purified FXIIa, Boc-QGR-AMC fluorogenic substrate, 2 h; in the data active = inhibition above about 40%;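 also: 0% = enzyme with no compound and 100% = blank without enzyme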
# Target sequence (P00748 20-372 limits assumed): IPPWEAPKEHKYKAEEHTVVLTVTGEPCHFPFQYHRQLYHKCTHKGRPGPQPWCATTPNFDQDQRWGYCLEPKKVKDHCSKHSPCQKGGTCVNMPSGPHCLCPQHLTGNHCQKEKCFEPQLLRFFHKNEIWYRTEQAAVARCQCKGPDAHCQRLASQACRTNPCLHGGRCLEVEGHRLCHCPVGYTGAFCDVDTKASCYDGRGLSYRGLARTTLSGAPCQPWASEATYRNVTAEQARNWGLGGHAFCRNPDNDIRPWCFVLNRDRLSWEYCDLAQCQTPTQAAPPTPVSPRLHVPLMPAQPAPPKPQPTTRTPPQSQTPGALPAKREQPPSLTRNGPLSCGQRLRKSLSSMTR
# Target sequence (P00748 373-615 limits assumed): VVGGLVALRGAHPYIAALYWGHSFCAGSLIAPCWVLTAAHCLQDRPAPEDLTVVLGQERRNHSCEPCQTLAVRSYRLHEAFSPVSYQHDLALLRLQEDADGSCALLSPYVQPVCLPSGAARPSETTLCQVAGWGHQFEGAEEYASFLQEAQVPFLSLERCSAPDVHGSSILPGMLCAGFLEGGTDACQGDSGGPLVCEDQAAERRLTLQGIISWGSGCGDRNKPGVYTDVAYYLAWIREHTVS
# Numbers without * were called inactive; nt = no result shown. Most compounds without a hit are left out; they make up all but 1% or so of the library.
SMILES,hK5 inh,FXIa inh,thrombin 1536,FXIIa inh 1536
CCCCOCCCNC(=O)C1CCCCC1,41*,7,13,10
O=C(COC(=O)COc1ccccc1[N+](=O)[O-])NC1CCCC1,-22,-5,-5,-1
O=[N+]([O-])c1nn(-c2cccc(Cl)c2)n(O)c1=NCc1cccnc1,75*,12,17,17
CCOC(=O)c1c(NC(=O)CSc2nnc(-c3cccnc3)o2)sc(C(C)=O)c1C,48*,1,18,19
CC(C)(C)SCCNS(=O)(=O)c1ccccc1,43*,13,22,50*
C=CCn1c(SCC(=O)Nc2cccc(C(=O)OC)c2)nnc1C(C)NC(=O)c1cccs1 (stereo not given),50*,16,19,35
CC(=O)n1nc(-c2ccc(C)cc2)nc1NCc1ccc(F)cc1,-24,-9,94*,-7
COc1ccc(N2C(=O)CSC2c2cccc(OC)c2OC)cc1 (stereo not given),39,8,42*,17
O=S(=O)(c1ccc(F)cc1)N1CCCN(c2nccc(C(F)(F)F)n2)CC1,-1,-2,-3,8
Cc1cc(C(=O)OCC(=O)Nc2cccc(S(N)(=O)=O)c2)c2ccccc2n1,-3,-2,-13,-3
COC(=O)CCSCC(=O)Nc1ccc(S(=O)(=O)N2CCOCC2)cc1OC,-3,-7,-7,-1
COCC(=O)Nc1ccccc1-c1ccccc1,13,45*,34,30
Cc1ccc2[nH]c(=O)c(N3CCOCC3)c(-c3ccccc3)c2c1,47*,12,16,2
Nc1nc(-c2ccco2)nn1C(=O)c1cccnc1,-10,-6,64*,28
CC(C)Oc1ccc(N2CC(C(=O)NC3=NCCS3)CC2=O)cc1 (stereo not given),18,30,41*,29
CN(C)c1ccc(P(=O)(OCc2ccccc2)C(O)c2ccncc2)cc1 (stereo not given),-9,11,3,23
CCOC(=O)c1[nH]c(C)c(C(=O)Nc2ccc(C)cc2C)c1C,80*,10,-1,21
CCOC(=O)NC(=O)CSc1nc2ccc(OCC)cc2[nH]1,-8,2,3,22
COC(=O)c1ccc(CNC(=O)COC(=O)C2CC3C=CC2C3)cc1 (stereo not given),0,-3,-11,4
Cc1nnc(SCC(=O)Nc2ccc(Oc3ccccc3)cc2)n1N,-8,0,1,9
CC(C)[C@H](NC(=O)c1ccco1)C(=O)OCC(=O)Nc1ccccc1OC(F)F,54*,2,-2,5
COc1ccc(N2CC(C(=O)Nc3ncccc3C)CC2=O)cc1 (stereo not given),63*,12,16,16
O=C(Nc1ccc(F)cc1)/C(Cl)=C/c1ccccc1,-12,-3,3,-2
c1ccc2nc3c(cc2c1)CCCCC3,4,3,3,8
COc1ccc(CNc2nc(NCc3ccc(OC)cc3)n(C(C)=O)n2)cc1,-3,-5,-1,6
SMILES,hK5 inh,FXIa inh,thrombin 1536,FXIIa inh 1536
CC(C)CC(=O)Nc1ccccc1N1CCCC1,72*,-4,20,26
O=C(COc1ccc(Br)cc1CNCCCN1CCOCC1)Nc1ccccc1,-11,-2,-6,2
COC(=O)c1cc(C(=O)OC)cc(S(=O)(=O)Nc2ccc(Cl)c(N)c2)c1,5,-2,-2,11
O=C(NNC(=S)Nc1ccc(Cl)cc1Cl)C1CC1,-34,8,-4,18
COc1ccc(CC2(C)OC(c3ccc([N+](=O)[O-])cc3)=NN2C(C)=O)cc1 (stereo not given),-1,-3,-7,0
CCc1ccc(S(=O)(=O)ON2C(=O)c3ccccc3C2=O)cc1,1,22,60*,15
Cc1ccc(Cn2cc(/C=N/NC(=O)Cc3nnc(NC(=O)c4ccc(C)cc4)s3)c3ccccc32)cc1,10,28,31,40*
NC(=O)C1(N2CCCCC2)CCN(S(=O)(=O)c2cc(Cl)sc2Cl)CC1,-1,1,-7,2
O=c1c2[nH]c3cccc(Cl)c3c2ncn1CCN1CCCCC1,-21,19,0,43*
Cn1ncc(Br)c1N1C(=O)CCC1=O,-12,-8,-4,0
Cc1cc2ncn(S(=O)(=O)N3CCOCC3)c2cc1C,47*,3,80*,18
COc1ccccc1C(=O)n1nc(-c2cccnc2)nc1NCc1ccccc1,0,15,nt,3
O=C(O)CSc1nnc(-c2ccco2)o1,-17,-5,-8,26
Nc1nc(-c2ccco2)nn1C(=O)CCc1ccccc1,-11,0,93*,19
Cc1ccc(NC(=O)CN(c2ccccc2)S(=O)(=O)N(C)C)cc1C,43*,9,28,20
CN1CCN(CCCC(=O)c2ccc(C3CCCC3)cc2)CC1,-18,-9,-8,-2
CN1CCN(CCCNC(=O)C2CC(=O)N(C3CCCCC3)C2)CC1 (stereo not given),-28,3,-7,2
Cc1ccc(CCNC(=O)C2CCC(=O)N2Cc2cccnc2)cc1 (stereo not given),47*,6,6,16
CCOC(=O)C1CCCN(C2CC(=O)N(c3ccc(C)cc3)C2=O)C1 (stereo not given),40*,12,12,19
COC(=O)CSc1nnc(-c2ccccc2OC)n1-c1ccc(C)cc1,43*,7,46*,30
COC(=O)NCC(c1ccco1)N1CCN(c2ccc(F)cc2)CC1 (stereo not given),43*,0,27,-2
O=c1c2c3c(sc2n(CCN2CCCCC2)c(=O)n1Cc1ccco1)CCCCC3,44*,10,12,26
CC(C)CC(N)C(=O)OCc1ccc([N+](=O)[O-])cc1 (stereo not given),-7,-3,-8,0
COc1ccc(-c2c[n+]3c4n2CCCCC4=C(c2ccccc2)C3)cc1,-143,-3,58*,-2
C[n+]1nc(Nc2cccc3ccccc23)sc1-c1ccc(C(=O)O)cc1,5,5,2,9
SMILES,hK5 inh,FXIa inh,thrombin 1536,FXIIa inh 1536
COc1ccccc1NS(=O)(=O)c1ccc(O)c(C(=O)OCC(=O)c2ccc(Cl)cc2Cl)c1,32,49*,29,32
COc1ccc(CC(=O)n2nc(-c3ccccc3)nc2NCc2ccco2)cc1,-19,6,93*,13
O=C(c1nc2nc(-c3ccccc3)cc(C(F)(F)F)n2n1)N1CCCCC1,64*,13,22,16
O=C1NC(c2ccccc2)Nc2c1sc(=S)n2-c1ccccc1 (stereo not given),-1,-2,-7,6
CCC(C)NC(=O)CSc1ncnc2sccc12 (stereo not given),18,31,26,40*
CSCCC(N=C(NS(=O)(=O)c1ccccc1)c1ccccc1)C(=O)O (stereo not given),4,3,-4,12
O=C(c1cc2cc(Br)ccc2o1)N1CCOCC1,nt,0,-1,11
